ChEMBL document CHEMBL2069294, “Synthesis and evaluation of hybrid drugs for a potential HIV/AIDS-malaria combination therapy” (Bioorg Med Chem, 2012)
The source made the active and inactive calls. The calls are words filed in the database; no cut-off is given here.

How the values were obtained:
Plasmodium falciparum [1] = assay: Antiplasmodial activity against Plasmodium falciparum 3D7 ring stage cells assessed as reduction parasitemia by Malstat assay; format: functional, organism-based
[2] = Selectivity index, ratio of CC50 for human HeLa cells to IC50 for VSV-G pseudotyped HIV1 lentiviral particles; format: functional
Method in brief: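 Ratio of HeLa MTT CC50 to IC50 in the 48 h VSV-G-pseudotyped HIV-1 reporter assay in HeLa cells.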

[3] = tested on: Human immunodeficiency virus 1; assay: Antiviral activity against VSV-G pseudotyped HIV1 lentiviral particles infected in human HeLa cells incubated for 48 hrs by spectrofluorometry; format: functional, organism-based
HeLa = assay: Cytotoxicity against human HeLa cells by MTT assay; format: cell-based
Method in brief: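 MTT reduction assay on HeLa cells (DMEM, 10% heat-inactivated FCS) with serial dilutions; CC50 taken as concentration giving 50% growth inhibition, ± SEM.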

[4] = Selectivity index, ratio of CC50 for human HeLa cells to IC50 for Plasmodium falciparum 3D7 ring stage cells; format: functional
Method in brief: (§1)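 Ratio of HeLa MTT CC50 to Malstat IC50 against the stated P. falciparum strain (ring-stage, triplicate, 1% parasitemia).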

Plasmodium falciparum [5] = assay: Antiplasmodial activity against drug resistant Plasmodium falciparum Dd2 ring stage cells assessed as reduction parasitemia by Malstat assay; format: functional, organism-based
[6] = Selectivity index, ratio of CC50 for human HeLa cells to IC50 for Plasmodium falciparum Dd2 ring stage cells; format: functional; method in brief: as §1
Plasma [7] = assay: Drug metabolism in C57/BL6 mouse plasma assessed as azidothymidine level at 20 mg/kg, po dissolved in Pheroid formulation; format: ADME, organism-based; parameters: dose 20 mg/kg, route oral; details: in vivo
Method in brief: (§2)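 Male C57/BL6 mice given 20 mg/kg by oral gavage (200 µl) in 10% DMSO (resuspended precipitate) or Pheroid vesicles; tail blood at 30–480 min (DMSO) or 10–420 min (Pheroid), plasma separated; parent, AZT and DHA quantified by LC–MS/MS after acetonitrile extraction with deoxythymidine internal standard, calibration in plasma.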

Blood [8] = assay: Drug metabolism in C57/BL6 mouse blood assessed as dihydroartemisinin level at 20 mg/kg, po dissolved in 10% DMSO; format: ADME, organism-based; parameters: dose 20 mg/kg, route oral; details: in vivo; method in brief: as §2
Mus musculus = assay: Toxicity in Plasmodium […] N infected in C57/BL6 mouse assessed as parasitemia at 20 mg/kg, po dosed 30 mins post parasite infection and same dose repeated on days 1, 2 and 3 post infection measured on parasitemia day 2 to 7; format: organism-based; parameters: dose 20 mg/kg, route oral; details: in vivo, 0.5 h
Method in brief: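 Infected mice dosed orally at 20 mg/kg on days 0–3 (first dose 30 min after intraperitoneal infection); death of treated infected mice before day 6 counted as toxic death; parasitemia followed on Giemsa smears to day 7.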

[9] = Prodrug release in buffer assessed as azidothymidine level; format: physicochemical
Plasma [10] = assay: Drug metabolism in C57/BL6 mouse plasma assessed as dihydroartemisinin level at 20 mg/kg, po dissolved in 10% DMSO; format: ADME, organism-based; parameters: dose 20 mg/kg, route oral; details: in vivo; method in brief: as §2
Blood [11] = assay: Drug metabolism in C57/BL6 mouse blood assessed as azidothymidine level at 20 mg/kg, po dissolved in Pheroid formulation; format: ADME, organism-based; parameters: dose 20 mg/kg, route oral; details: in vivo; method in brief: as §2
Plasmodium falciparum [12] = assay: Antiplasmodial activity against Plasmodium falciparum NF54 assessed as reduction in stage IV and V gametocyte formation at IC50 level incubated for 48 hrs measured 7 days post compound wash by Giemsa staining; format: functional, organism-based
[13] = Cmax in C57/BL6 mouse plasma at 20 mg/kg, po dissolved in Pheroid formulation; format: ADME, organism-based; parameters: dose 20 mg/kg, route oral; method in brief: as §2
Plasma [14] = assay: Drug metabolism in C57/BL6 mouse plasma assessed as azidothymidine level at 20 mg/kg, po dissolved in 10% DMSO; format: ADME, organism-based; parameters: dose 20 mg/kg, route oral; details: in vivo; method in brief: as §2
Blood [15] = assay: Drug metabolism in C57/BL6 mouse blood assessed as dihydroartemisinin level at 20 mg/kg, po dissolved in Pheroid formulation; format: ADME, organism-based; parameters: dose 20 mg/kg, route oral; details: in vivo; method in brief: as §2
[16] = Prodrug release in buffer assessed as dihydroartemisinin level; format: physicochemical
Plasma [17] = assay: Drug metabolism in C57/BL6 mouse plasma assessed as dihydroartemisinin level at 20 mg/kg, po dissolved in Pheroid formulation; format: ADME, organism-based; parameters: dose 20 mg/kg, route oral; details: in vivo; method in brief: as §2
[18] = Drug metabolism in C57/BL6 mouse liver microsomes measured after 15 mins; format: ADME, Microsome; details: read-out: Drug metabolism
Method in brief: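 Compound at 1 µM final incubated at 37 °C with mouse liver microsomes (0.2 mg/ml protein) in phosphate buffer pH 7.4; started with 1 mM NADPH; aliquots at 0, 15, 30, 45 min quenched in cold acetonitrile; parent remaining (% of time zero) and released AZT/DHA measured by LC–MS/MS.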

[19] = tested on: Human immunodeficiency virus 1; assay: Antiviral activity against HIV1 NL43 infected din human MT4 cells pre-incubated in presence of compound for 48 hrs followed by TZM cells infection with compound treated virus supernatant by X-gal staining based microscopy; format: functional, organism-based; details: Human immunodeficiency virus 1, NL43, TZM
Method in brief: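 MT4 co-culture with NL43 HIV-1 preincubated 4 h at 37 °C, then compounds in DMSO added at six concentrations for 48 h; cell-free supernatant used to infect TZM cells in triplicate; after 2 days cells fixed (acetone/ethanol), X-Gal stained 2–4 h, blue cells counted; uninfected and untreated-infected wells set as 100% and 0% activity.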

Blood [20] = assay: Drug metabolism in C57/BL6 mouse blood assessed as azidothymidine level at 20 mg/kg, po dissolved in 10% DMSO; format: ADME, organism-based; parameters: dose 20 mg/kg, route oral; details: in vivo; method in brief: as §2
[21] = Human immunodeficiency virus 1, HeLa, 48 h, read-out: IC50
[22] = Plasmodium falciparum, 3D7, read-out: IC50

Structure (SMILES) | Ratio CC50/IC50 [2] | IC50 [3, 21] | IC50 (HeLa) | IC50 (Plasmodium falciparum [1]; [22]) | Ratio CC50/IC50 [4] | IC50 (Plasmodium falciparum [5]) | Ratio CC50/IC50 [6] | IC50 ([3]; hela) | also measured
Cc1nnc(C(=O)NC(C)(C)c2nc(C(=O)NCc3ccc(F)cc3)c(O)c(=O)n2C)o1 [RALTEGRAVIR] | >10000 | 10 nM | > 100000 nM | – | – | – | – | – | IC50 (Plasmodium falciparum [1]): Not Active
Cc1cn([C@H]2C[C@H](NC(=O)NCCCCCNc3ccnc4cc(Cl)ccc34)[C@@H](CO)O2)c(=O)[nH]c1=O | – | – | > 100000 nM | 5180 nM | >19.3 | 8020 nM | >12.5 | Not Active | –
OCCNc1ccnc2cc(Cl)ccc12 | – | – | > 100000 nM | 2200 nM | >45.5 | 1720 nM | >58.1 | Not Active | –
Cc1cn([C@H]2C[C@H](N=[N+]=[N-])[C@@H](CO[C@H]3O[C@@H]4O[C@@]5(C)CC[C@H]6[C@H](C)CC[C@@H]([C@H]3C)[C@@]46OO5)O2)c(=O)[nH]c1=O | >35 | 2860 nM | > 100000 nM | 30 nM | >3333.3 | 10 nM | >10000 | – | Drug metabolism (Plasma [7]): Active; Drug metabolism (Blood [8]): Not Active; Activity (Mus musculus): Non-toxic; Drug metabolism [9]: Active; Drug metabolism (Plasma [10]): Active; Drug metabolism (Blood [11]): Active; inhibition (Plasmodium falciparum [12]): Active; Cmax [13]: 40 ng/mL; Drug metabolism (Plasma [14]): Not Active; Drug metabolism (Blood [15]): Not Active; Drug metabolism [16]: Not Active; Drug metabolism (Plasma [17]): Active; metabolised at 0.25 h [18]: > 90%; IC50 [19]: 486 nM; Drug metabolism (Blood [20]): Active
CCOC(=O)C(=O)N[C@H]1C[C@H](n2cc(C)c(=O)[nH]c2=O)O[C@@H]1CO[Si](c1ccccc1)(c1ccccc1)C(C)(C)C | – | – | 64000 nM | 11100 nM | 5.75 | 12100 nM | 5.3 | Not Active | –
Cc1cn([C@H]2C[C@H](NC(=O)NCCNc3ccnc4cc(Cl)ccc34)[C@@H](CO[Si](c3ccccc3)(c3ccccc3)C(C)(C)C)O2)c(=O)[nH]c1=O | – | – | 23800 nM | 370 nM | 64.3 | 340 nM | 69.9 | Not Active | –
Cc1cn([C@H]2C[C@H](NC(=O)CC3CCC4(CC3)OOC3(OO4)C4CC5CC(C4)CC3C5)[C@@H](CO)O2)c(=O)[nH]c1=O (stereo partly drawn) | – | – | 23400 nM | 220 nM | 106.3 | 100 nM | 233.8 | Not Active | –
NCCNc1ccnc2cc(Cl)ccc12 | – | – | 63400 nM | 30 nM | 2114.7 | – | 275.8 | Not Active | –
Cc1cn([C@H]2C[C@H](NC(=O)NCCCCCNc3ccnc4cc(Cl)ccc34)[C@@H](CO[Si](c3ccccc3)(c3ccccc3)C(C)(C)C)O2)c(=O)[nH]c1=O | 4.6 | 7920 nM | 36100 nM | 580 nM | 62.3 | 80 nM | 451.6 | – | –
COc1cc(NC(C)CCCN)c2ncccc2c1 (stereo not drawn) | – | – | – | – | – | – | – | – | inhibition (Plasmodium falciparum [12]): Active
Cc1cn([C@H]2C[C@H](N=[N+]=[N-])[C@@H](CO)O2)c(=O)[nH]c1=O [ZIDOVUDINE] | – | 40 nM | > 100000 nM | – | – | – | – | – | IC50 (Plasmodium falciparum [1]): Not Active
Cc1cn([C@H]2C[C@H](NC(=O)C(=O)NCCCCCNc3ccnc4cc(Cl)ccc34)[C@@H](CO[Si](c3ccccc3)(c3ccccc3)C(C)(C)C)O2)c(=O)[nH]c1=O | 31.8 | 900 nM | 28600 nM | 380 nM | 75.4 | 80 nM | 358.1 | – | –
NCCCCCNc1ccnc2cc(Cl)ccc12 | – | – | 56600 nM | 130 nM | >435.7 | 230 nM | >246.3 | Not Active | –
Cc1cn([C@H]2C[C@H](N=[N+]=[N-])[C@@H](CO)O2)c(=O)n(CCNc2ccnc3cc(Cl)ccc23)c1=O | >14 | 7150 nM | > 100000 nM | 460 nM | >217.4 | 650 nM | >153.8 | – | –
Cc1cn([C@H]2C[C@H](N=[N+]=[N-])[C@@H](CO)O2)c(=O)n(Cc2cccc(Nc3ccnc4cc(Cl)ccc34)c2)c1=O | >56.8 | 1760 nM | > 100000 nM | 160 nM | >625 | 220 nM | >454.5 | – | –
Cc1cn([C@H]2C[C@H](NC(=O)C(=O)NCCCCCNc3ccnc4cc(Cl)ccc34)[C@@H](CO)O2)c(=O)[nH]c1=O | – | – | > 100000 nM | 1940 nM | >51.5 | 10600 nM | >9.5 | Not Active | –
Cc1cn([C@H]2C[C@H](NC(=O)CC3CCC4(CC3)OOC3(OO4)C4CC5CC(C4)CC3C5)[C@@H](CO[Si](c3ccccc3)(c3ccccc3)C(C)(C)C)O2)c(=O)[nH]c1=O (stereo partly drawn) | – | – | > 100000 nM | 270 nM | >370.4 | 190 nM | >526.3 | Not Active | –
CCN(CC)CCCC(C)Nc1ccnc2cc(Cl)ccc12 (stereo not drawn) [CHLOROQUINE] | – | 12500 nM | > 100000 nM | – | – | – | – | – | –
Cc1cn([C@H]2C[C@H](n3cc(CO[C@H]4O[C@@H]5O[C@@]6(C)CC[C@H]7[C@H](C)CC[C@@H]([C@H]4C)[C@@]57OO6)nn3)[C@@H](CO)O2)c(=O)[nH]c1=O | >9 | 11100 nM | > 100000 nM | 270 nM | >370.4 | 100 nM | >1000 | – | –
C[C@H]1[C@@H](O)O[C@@H]2O[C@@]3(C)CC[C@H]4[C@H](C)CC[C@@H]1[C@@]24OO3 [ARTENIMOL] | – | – | > 100000 nM | 30 nM | >3333.3 | 10 nM | – | Not Active | inhibition (Plasmodium falciparum [12]): Active
Cc1cn([C@H]2C[C@H](NC(=O)NCCNc3ccnc4cc(Cl)ccc34)[C@@H](CO)O2)c(=O)[nH]c1=O | – | – | > 100000 nM | 3530 nM | >28.3 | 31600 nM | >3.2 | Not Active | –
OCc1cccc(Nc2ccnc3cc(Cl)ccc23)c1 | – | – | > 100000 nM | 1420 nM | >70.4 | 1460 nM | >68.5 | Not Active | –
